Laboratory results from publication PMC3445631 (Bioorganic & medicinal chemistry letters, 2012).

Key:
[1] = molecular target: mCB2 receptor (Mus musculus, UniProt P47936); test: Photolabeling of mCB2; assay type: binding; conditions: HEK293 cell membranes expressing mCB2, photoactivated
In short: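 Compound-free membranes were run in parallel as control. Incubated 30 min at 37°C, then UV-irradiated at 365 nm for 1 h on ice. Washed with 1% BSA TME, then plain TME. Followed by [3H]CP-55940 saturation binding.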

[2] = molecular target: hCB2 (Homo sapiens, UniProt P34972); test: Photolabeling of hCB2; assay type: binding
Sequence of hCB2 (P34972 whole entry): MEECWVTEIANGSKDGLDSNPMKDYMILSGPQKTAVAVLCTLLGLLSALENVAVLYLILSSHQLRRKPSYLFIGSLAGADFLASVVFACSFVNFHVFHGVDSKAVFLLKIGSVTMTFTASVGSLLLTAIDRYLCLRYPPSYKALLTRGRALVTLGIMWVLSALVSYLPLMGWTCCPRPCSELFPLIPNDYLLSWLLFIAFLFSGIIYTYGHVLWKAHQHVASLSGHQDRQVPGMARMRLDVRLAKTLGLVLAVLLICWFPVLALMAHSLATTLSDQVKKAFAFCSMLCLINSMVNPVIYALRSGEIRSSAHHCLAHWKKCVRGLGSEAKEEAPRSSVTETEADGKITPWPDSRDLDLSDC

Sequence of mCB2 receptor (P47936 whole entry): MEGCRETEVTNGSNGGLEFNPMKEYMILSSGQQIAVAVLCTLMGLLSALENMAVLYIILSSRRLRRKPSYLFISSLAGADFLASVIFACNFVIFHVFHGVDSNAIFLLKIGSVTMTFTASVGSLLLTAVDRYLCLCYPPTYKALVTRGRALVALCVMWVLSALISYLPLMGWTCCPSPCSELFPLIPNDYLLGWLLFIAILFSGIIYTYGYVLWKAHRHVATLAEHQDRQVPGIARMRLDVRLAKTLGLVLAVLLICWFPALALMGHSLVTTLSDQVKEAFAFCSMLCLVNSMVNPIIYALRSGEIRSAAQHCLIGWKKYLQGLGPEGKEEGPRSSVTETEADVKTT

Compound: CC1(C)Oc2cc(C(=O)c3c[nH]c4ccccc34)cc(O)c2[C@@H]2C[C@H](O)CC[C@H]21 [Compound 50]
- ability to photolabel the mCB2 receptor [1]: failed to label mCB2

Compound: CC1(C)Oc2cc(C(=O)c3cccc(C(F)(F)F)c3)cc(O)c2[C@@H]2C[C@H](O)CC[C@H]21 [Compound 49]
- extent of labeling of hCB2 [2]: 30%
- ability to photolabel the mCB2 receptor [1]: also labeled, however, less effectively
